From ChEMBL document CHEMBL5303300, “EUbOPEN Chemogenomics Library - Multiplex” (2023)
“And” between values parts separate entries of the source, which are not always exact repeats. Equal entries are not always repeated.

Legend:
Assay type in all cases: toxicity, cell-based
Fibroblast = experiment: Multiplex assay against human fibroblast; settings: number of replicates 2
In short: (§1)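 Cells were classed with CellPathfinder machine-learning gating, first as Hoechst high-intensity objects or normal cells, then (normal cells) as healthy, pyknosed or fragmented nuclei, and finally (pyknosed cells) as mitotic or apoptotic. Staining of live cells at seeding used Hoechst33342, BioTracker Green Microtubule Cytoskeleton Dye, MitoTracker Red and Annexin V Alexa Fluor 680, with imaging on a CQ1 microscope at 37°C and 5% CO2 after compound addition. Tubulin, mitochondrial-mass and membrane-permeability phenotypes are per cents of healthy-nucleus cells.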

HEK-293T = experiment: Multiplex assay against HEK293T; settings: human, number of replicates 2; in short: as §1
U2OS = experiment: Multiplex assay against U2OS; settings: human, number of replicates 2; in short: as §1
[1] = 12 h, 1 µM, compound concentration 1 uM
[2] = 12 h, 10 µM, compound concentration 10 uM
[3] = 24 h, 1 µM, compound concentration 1 uM
[4] = 24 h, 10 µM, compound concentration 10 uM
[5] = 48 h, 1 µM, compound concentration 1 uM
[6] = 48 h, 10 µM, compound concentration 10 uM

## O=S(=O)(c1ccccc1)N(CC(F)(F)F)c1ccc(C(O)(C(F)(F)F)C(F)(F)F)cc1 [T091317]
Fibroblast; [1]
  Population Apoptotic (%): 45% and 27%
  Population Fragmented Nuclei (%): 13% and 11%
  Population Healthy Nuclei (%): 60% and 68%
  Population Hoechst High Intensity Objects (%): 0%
  Population Membrane Permeable-Phenotype (%): 8% and 10%
  Population Mitochondria Different-Phenotype (%): 1%
  Population Mitotic Cells (%): 54% and 72%
  Population Normal (%): 100%
  Population Pyknosed Nuclei (%): 25% and 20%
  Population Tubulin-Different-Phenotype (%): 28% and 21%
  Total Cell Count: 135 and 214
Fibroblast; [2]
  Population Apoptotic (%): 33% and 30%
  Population Fragmented Nuclei (%): 14% and 12%
  Population Healthy Nuclei (%): 58% and 67%
  Population Hoechst High Intensity Objects (%): 0%
  Population Membrane Permeable-Phenotype (%): 6% and 8%
  Population Mitochondria Different-Phenotype (%): 1% and 4%
  Population Mitotic Cells (%): 66% and 69%
  Population Normal (%): 99% and 100%
  Population Pyknosed Nuclei (%): 28% and 19%
  Population Tubulin-Different-Phenotype (%): 40% and 34%
  Total Cell Count: 151 and 132
Fibroblast; [3]
  Population Apoptotic (%): 50% and 52%
  Population Fragmented Nuclei (%): 15% and 10%
  Population Healthy Nuclei (%): 54% and 57%
  Population Hoechst High Intensity Objects (%): 0%
  Population Membrane Permeable-Phenotype (%): 7% and 15%
  Population Mitochondria Different-Phenotype (%): 5% and 0%
  Population Mitotic Cells (%): 50% and 47%
  Population Normal (%): 100%
  Population Pyknosed Nuclei (%): 29% and 31%
  Population Tubulin-Different-Phenotype (%): 28% and 24%
  Total Cell Count: 128 and 204
Fibroblast; [4]
  Population Apoptotic (%): 63% and 37%
  Population Fragmented Nuclei (%): 16% and 18%
  Population Healthy Nuclei (%): 47% and 57%
  Population Hoechst High Intensity Objects (%): 0%
  Population Membrane Permeable-Phenotype (%): 8% and 17%
  Population Mitochondria Different-Phenotype (%): 7% and 4%
  Population Mitotic Cells (%): 36% and 62%
  Population Normal (%): 100% and 99%
  Population Pyknosed Nuclei (%): 35% and 24%
  Population Tubulin-Different-Phenotype (%): 65% and 56%
  Total Cell Count: 145 and 143
Fibroblast; [5]
  Population Apoptotic (%): 75% and 69%
  Population Fragmented Nuclei (%): 10% and 13%
  Population Healthy Nuclei (%): 60% and 54%
  Population Hoechst High Intensity Objects (%): 0%
  Population Membrane Permeable-Phenotype (%): 15% and 14%
  Population Mitochondria Different-Phenotype (%): 0% and 2%
  Population Mitotic Cells (%): 24% and 30%
  Population Normal (%): 100% and 99%
  Population Pyknosed Nuclei (%): 28% and 31%
  Population Tubulin-Different-Phenotype (%): 32% and 24%
  Total Cell Count: 128 and 175
Fibroblast; [6]
  Population Apoptotic (%): 71% and 78%
  Population Fragmented Nuclei (%): 25% and 16%
  Population Healthy Nuclei (%): 46% and 54%
  Population Hoechst High Intensity Objects (%): 1% and 0%
  Population Membrane Permeable-Phenotype (%): 16% and 26%
  Population Mitochondria Different-Phenotype (%): 4%
  Population Mitotic Cells (%): 28% and 21%
  Population Normal (%): 98% and 99%
  Population Pyknosed Nuclei (%): 27% and 28%
  Population Tubulin-Different-Phenotype (%): 69% and 80%
  Total Cell Count: 143 and 134
HEK-293T; [1]
  Population Apoptotic (%): 40% and 48%
  Population Fragmented Nuclei (%): 4% and 3%
  Population Healthy Nuclei (%): 83% and 82%
  Population Hoechst High Intensity Objects (%): 7% and 5%
  Population Membrane Permeable-Phenotype (%): 3% and 4%
  Population Mitochondria Different-Phenotype (%): 15% and 22%
  Population Mitotic Cells (%): 59% and 51%
  Population Normal (%): 92% and 94%
  Population Pyknosed Nuclei (%): 11% and 14%
  Population Tubulin-Different-Phenotype (%): 56%
  Total Cell Count: 740 and 522
HEK-293T; [2]
  Population Apoptotic (%): 57% and 54%
  Population Fragmented Nuclei (%): 3% and 5%
  Population Healthy Nuclei (%): 83% and 81%
  Population Hoechst High Intensity Objects (%): 10% and 15%
  Population Membrane Permeable-Phenotype (%): 4% and 3%
  Population Mitochondria Different-Phenotype (%): 49% and 42%
  Population Mitotic Cells (%): 42% and 45%
  Population Normal (%): 89% and 84%
  Population Pyknosed Nuclei (%): 12%
  Population Tubulin-Different-Phenotype (%): 86% and 81%
  Total Cell Count: 426 and 429
HEK-293T; [3]
  Population Apoptotic (%): 39% and 56%
  Population Fragmented Nuclei (%): 8% and 4%
  Population Healthy Nuclei (%): 83% and 85%
  Population Hoechst High Intensity Objects (%): 8% and 7%
  Population Membrane Permeable-Phenotype (%): 4%
  Population Mitochondria Different-Phenotype (%): 5% and 8%
  Population Mitotic Cells (%): 60% and 43%
  Population Normal (%): 91% and 92%
  Population Pyknosed Nuclei (%): 8% and 10%
  Population Tubulin-Different-Phenotype (%): 36% and 38%
  Total Cell Count: 1214 and 697
HEK-293T; [4]
  Population Apoptotic (%): 44% and 68%
  Population Fragmented Nuclei (%): 2% and 7%
  Population Healthy Nuclei (%): 84% and 79%
  Population Hoechst High Intensity Objects (%): 9% and 18%
  Population Membrane Permeable-Phenotype (%): 4% and 3%
  Population Mitochondria Different-Phenotype (%): 53% and 59%
  Population Mitotic Cells (%): 55% and 31%
  Population Normal (%): 90% and 81%
  Population Pyknosed Nuclei (%): 12% and 13%
  Population Tubulin-Different-Phenotype (%): 87% and 86%
  Total Cell Count: 385 and 376
HEK-293T; [5]
  Population Fragmented Nuclei (%): 15% and 8%
  Population Healthy Nuclei (%): 80% and 87%
  Population Hoechst High Intensity Objects (%): 10% and 9%
  Population Membrane Permeable-Phenotype (%): 6% and 3%
  Population Mitochondria Different-Phenotype (%): 0% and 2%
  Population Mitotic Cells (%): 90% and 68%
  Population Normal (%): 89% and 90%
  Population Pyknosed Nuclei (%): 3%
  Population Tubulin-Different-Phenotype (%): 19% and 22%
  Total Cell Count: 2956 and 1428
HEK-293T; [6]
  Population Apoptotic (%): 67% and 74%
  Population Fragmented Nuclei (%): 7% and 14%
  Population Healthy Nuclei (%): 78% and 66%
  Population Hoechst High Intensity Objects (%): 14% and 24%
  Population Membrane Permeable-Phenotype (%): 4%
  Population Mitochondria Different-Phenotype (%): 66% and 58%
  Population Mitotic Cells (%): 32% and 25%
  Population Normal (%): 85% and 75%
  Population Pyknosed Nuclei (%): 14% and 19%
  Population Tubulin-Different-Phenotype (%): 94% and 82%
  Total Cell Count: 296 and 264
U2OS; [1]
  Population Apoptotic (%): 75% and 39%
  Population Healthy Nuclei (%): 62% and 82%
  Population Hoechst High Intensity Objects (%): 2% and 0%
  Population Mitochondria Different-Phenotype (%): 0% and 1%
  Population Mitotic Cells (%): 25% and 60%
  Population Normal (%): 97% and 100%
  Population Pyknosed Nuclei (%): 10% and 12%
  Population Tubulin-Different-Phenotype (%): 52% and 81%
U2OS; [2]
  Population Apoptotic (%): 66% and 45%
  Population Healthy Nuclei (%): 56% and 80%
  Population Hoechst High Intensity Objects (%): 0%
  Population Membrane Permeable-Phenotype (%): 4% and 5%
  Population Mitochondria Different-Phenotype (%): 0% and 2%
  Population Mitotic Cells (%): 33% and 54%
  Population Normal (%): 100%
  Population Pyknosed Nuclei (%): 7% and 13%
  Population Tubulin-Different-Phenotype (%): 40% and 41%
U2OS; [3]
  Population Apoptotic (%): 100% and 56%
  Population Healthy Nuclei (%): 58% and 88%
  Population Hoechst High Intensity Objects (%): 3% and 0%
  Population Mitochondria Different-Phenotype (%): 8% and 0%
  Population Normal (%): 96% and 100%
  Population Pyknosed Nuclei (%): 4% and 7%
  Population Tubulin-Different-Phenotype (%): 59% and 82%
U2OS; [4]
  Population Apoptotic (%): 57% and 52%
  Population Healthy Nuclei (%): 65% and 78%
  Population Hoechst High Intensity Objects (%): 0%
  Population Membrane Permeable-Phenotype (%): 3% and 4%
  Population Mitochondria Different-Phenotype (%): 0% and 5%
  Population Mitotic Cells (%): 42% and 47%
  Population Normal (%): 100%
  Population Pyknosed Nuclei (%): 14% and 16%
  Population Tubulin-Different-Phenotype (%): 40% and 47%
U2OS; [5]
  Population Apoptotic (%): 33% and 36%
  Population Healthy Nuclei (%): 65% and 90%
  Population Hoechst High Intensity Objects (%): 3% and 0%
  Population Membrane Permeable-Phenotype (%): 10% and 1%
  Population Mitochondria Different-Phenotype (%): 10% and 0%
  Population Mitotic Cells (%): 66% and 63%
  Population Normal (%): 96% and 100%
  Population Pyknosed Nuclei (%): 9% and 6%
  Population Tubulin-Different-Phenotype (%): 72% and 84%
U2OS; [6]
  Population Apoptotic (%): 79% and 66%
  Population Fragmented Nuclei (%): 5% and 15%
  Population Healthy Nuclei (%): 81% and 70%
  Population Hoechst High Intensity Objects (%): 0%
  Population Membrane Permeable-Phenotype (%): 4% and 2%
  Population Mitochondria Different-Phenotype (%): 3% and 2%
  Population Mitotic Cells (%): 20% and 33%
  Population Normal (%): 100%
  Population Pyknosed Nuclei (%): 13%
  Population Tubulin-Different-Phenotype (%): 58% and 34%
